According to ChEMBL document CHEMBL1250476, “Synthesis and antifungal evaluation of novel triazole derivatives as inhibitors of cytochrome P450 14alpha-demethylase” (2010):
Values after ≈ are worked out from the molar mass of the structure shown.

How the values were obtained:
Format in all cases: functional
Candida albicans [1] = experiment: Antifungal activity against Candida albicans Y0109 after 24 hrs by micro-broth dilution method; conditions: Y0109, 24 h
Outline: (§1)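 Broth microdilution per NCCLS on Candida albicans. Compounds were dissolved in DMSO, serially diluted in growth medium, inoculated and incubated at 35 °C. Growth was read at 24 h, and MIC80 was taken as the first well with about 80% growth reduction relative to the drug-free control. Values are the mean of three replicates.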

Trichophyton rubrum = experiment: Antifungal activity against Trichophyton rubrum by micro-broth dilution method
Outline: (§2)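 MIC80 by broth microdilution in 96-well format following NCCLS. Compounds were dissolved in DMSO, serially diluted in growth medium, inoculated and incubated at 35 °C. The endpoint was the first well with about 80% growth reduction versus the drug-free well. Values are means of three replicate tests.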

Kluyveromyces marxianus = experiment: Antifungal activity against Candida kefyr by micro-broth dilution method; outline: as §2
Cryptococcus neoformans = experiment: Antifungal activity against Cryptococcus neoformans after 72 hrs by micro-broth dilution method
Outline: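 Cryptococcus neoformans tested by NCCLS micro-broth dilution. Compounds were dissolved in DMSO, serially diluted in medium, inoculated and incubated at 35 °C. MIC80 was read at 72 h as the first well showing approximately 80% growth reduction compared with the drug-free well. Values are the mean of three replicate tests.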

Candida tropicalis = experiment: Antifungal activity against Candida tropicalis by micro-broth dilution method; outline: as §2
Candida parapsilosis = experiment: Antifungal activity against Candida parapsilosis by micro-broth dilution method; conditions: Lodderomyces parapsilosis; outline: as §2
Aspergillus fumigatus = experiment: Antifungal activity against Aspergillus fumigatus by micro-broth dilution method; outline: as §2
Candida albicans [2] = experiment: Antifungal activity against Candida albicans SC5314 after 24 hrs by micro-broth dilution method; conditions: SC5314, 24 h; outline: as §1

Row | Structure (SMILES) | MIC (Candida albicans [1]) [µg/mL] | MIC (Trichophyton rubrum) [µg/mL] | MIC (Kluyveromyces marxianus) [µg/mL] | MIC (Cryptococcus neoformans) [µg/mL] | MIC (Candida tropicalis) [µg/mL] | MIC (Candida parapsilosis) [µg/mL] | MIC (Aspergillus fumigatus) [µg/mL] | MIC (Candida albicans [2]) [µg/mL]
1 | CC(C)N(Cc1cn(Cc2ccc(F)cc2)nn1)CC(O)(Cn1cncn1)c1ccc(F)cc1F (centres undefined) | 0.25 (≈ 0.515 µM) | 2 (≈ 4.12 µM) | 0.25 (≈ 0.515 µM) | 8 (≈ 16.5 µM) | 1 (≈ 2.06 µM) | 4 (≈ 8.24 µM) | > 64 | 0.25 (≈ 0.515 µM)
2 | CC(C)N(Cc1cn(Cc2cccc([N+](=O)[O-])c2)nn1)CC(O)(Cn1cncn1)c1ccc(F)cc1F (centres undefined) | 0.0625 (≈ 0.122 µM) | 1 (≈ 1.95 µM) | 0.25 (≈ 0.488 µM) | 32 (≈ 62.4 µM) | 4 (≈ 7.8 µM) | 2 (≈ 3.9 µM) | > 64 | < 0.125
3 | CC(C)N(Cc1cn(Cc2ccccc2F)nn1)CC(O)(Cn1cncn1)c1ccc(F)cc1F (centres undefined) | 0.0156 (≈ 0.0321 µM) | < 0.125 | 0.0625 (≈ 0.129 µM) | 2 (≈ 4.12 µM) | < 0.125 | 0.25 (≈ 0.515 µM) | > 64 | < 0.125
4 | CCC(C)n1ncn(-c2ccc(N3CCN(c4ccc(OCC5COC(Cn6cncn6)(c6ccc(Cl)cc6Cl)O5)cc4)CC3)cc2)c1=O (centres undefined) [ITRACONAZOLE] | 0.0625 (≈ 0.0886 µM) | 0.0625 (≈ 0.0886 µM) | 0.0625 (≈ 0.0886 µM) | 0.125 (≈ 0.177 µM) | < 0.0625 | 0.0625 (≈ 0.0886 µM) | 2 (≈ 2.83 µM) | < 0.0625
5 | CC(C)N(Cc1cn(Cc2ccc(C(C)(C)C)cc2)nn1)CC(O)(Cn1cncn1)c1ccc(F)cc1F (centres undefined) | 0.25 (≈ 0.477 µM) | 1 (≈ 1.91 µM) | 0.25 (≈ 0.477 µM) | 32 (≈ 61.1 µM) | 2 (≈ 3.82 µM) | 1 (≈ 1.91 µM) | > 64 | < 0.125
6 | OC(CN(Cc1cn(Cc2cccc(Cl)c2)nn1)C1CC1)(Cn1cncn1)c1ccc(F)cc1F (centres undefined) | 0.0156 (≈ 0.0312 µM) | 4 (≈ 8 µM) | 0.0156 (≈ 0.0312 µM) | 64 (≈ 128 µM) | 4 (≈ 8 µM) | 8 (≈ 16 µM) | > 64 | 1 (≈ 2 µM)
7 | C[C@@H]1[C@H](O)[C@@H](C)/C=C/C=C/C=C/C=C/C=C/C=C/C=C/[C@H](O[C@@H]2O[C@H](C)[C@@H](O)[C@H](N)[C@@H]2O)C[C@@H]2O[C@](O)(C[C@@H](O)C[C@@H](O)[C@H](O)CC[C@@H](O)C[C@@H](O)CC(=O)O[C@H]1C)C[C@H](O)[C@H]2C(=O)O [AMPHOTERICIN B] | 4 (≈ 4.33 µM) | 1 (≈ 1.08 µM) | 0.25 (≈ 0.271 µM) | 4 (≈ 4.33 µM) | 0.25 (≈ 0.271 µM) | 0.125 (≈ 0.135 µM) | 32 (≈ 34.6 µM) | 8 (≈ 8.66 µM)
8 | Cc1ccc(Cn2cc(CN(CC(O)(Cn3cncn3)c3ccc(F)cc3F)C3CC3)nn2)cc1 (centres undefined) | 0.0156 (≈ 0.0325 µM) | < 0.125 | 0.0156 (≈ 0.0325 µM) | 1 (≈ 2.09 µM) | < 0.125 | < 0.125 | 64 (≈ 133 µM) | < 0.125

The next lines start with the values.

Row | MIC (Candida albicans [1]) [µg/mL] | MIC (Trichophyton rubrum) [µg/mL] | MIC (Kluyveromyces marxianus) [µg/mL] | MIC (Cryptococcus neoformans) [µg/mL] | MIC (Candida tropicalis) [µg/mL] | MIC (Candida parapsilosis) [µg/mL] | MIC (Aspergillus fumigatus) [µg/mL] | MIC (Candida albicans [2]) [µg/mL] | Structure (SMILES)
9 | 0.25 (≈ 0.517 µM) | 2 (≈ 4.14 µM) | 0.0625 (≈ 0.129 µM) | 16 (≈ 33.1 µM) | 1 (≈ 2.07 µM) | 4 (≈ 8.27 µM) | > 64 | 1 (≈ 2.07 µM) | OC(CN(Cc1cn(Cc2ccc(F)cc2)nn1)C1CC1)(Cn1cncn1)c1ccc(F)cc1F (centres undefined)
10 | 0.0625 (≈ 0.114 µM) | 1 (≈ 1.83 µM) | 0.25 (≈ 0.458 µM) | 8 (≈ 14.6 µM) | 1 (≈ 1.83 µM) | 4 (≈ 7.32 µM) | > 64 | < 0.125 | CC(C)N(Cc1cn(Cc2ccc(Br)cc2)nn1)CC(O)(Cn1cncn1)c1ccc(F)cc1F (centres undefined)
11 | 0.0625 (≈ 0.127 µM) | 16 (≈ 32.5 µM) | 0.25 (≈ 0.508 µM) | 64 (≈ 130 µM) | 16 (≈ 32.5 µM) | 16 (≈ 32.5 µM) | > 64 | < 0.125 | CC(C)N(Cc1cn(Cc2cccc(C#N)c2)nn1)CC(O)(Cn1cncn1)c1ccc(F)cc1F (centres undefined)
12 | 0.25 (≈ 0.507 µM) | 2 (≈ 4.05 µM) | 0.25 (≈ 0.507 µM) | 1 (≈ 2.03 µM) | 2 (≈ 4.05 µM) | 4 (≈ 8.1 µM) | > 64 | 4 (≈ 8.1 µM) | CCc1ccc(Cn2cc(CN(CC(O)(Cn3cncn3)c3ccc(F)cc3F)C3CC3)nn2)cc1 (centres undefined)
13 | 0.0156 (≈ 0.0291 µM) | 0.25 (≈ 0.466 µM) | 0.25 (≈ 0.466 µM) | 8 (≈ 14.9 µM) | 0.25 (≈ 0.466 µM) | 0.5 (≈ 0.932 µM) | > 64 | 4 (≈ 7.46 µM) | CC(C)N(Cc1cn(Cc2ccc(Cl)cc2Cl)nn1)CC(O)(Cn1cncn1)c1ccc(F)cc1F (centres undefined)
14 | 0.0625 (≈ 0.122 µM) | 0.25 (≈ 0.49 µM) | 0.0156 (≈ 0.0306 µM) | 64 (≈ 125 µM) | 4 (≈ 7.84 µM) | 8 (≈ 15.7 µM) | > 64 | 4 (≈ 7.84 µM) | O=[N+]([O-])c1cccc(Cn2cc(CN(CC(O)(Cn3cncn3)c3ccc(F)cc3F)C3CC3)nn2)c1 (centres undefined)
15 | 0.0625 (≈ 0.122 µM) | 1 (≈ 1.95 µM) | 0.0625 (≈ 0.122 µM) | 32 (≈ 62.4 µM) | 2 (≈ 3.9 µM) | 8 (≈ 15.6 µM) | > 64 | < 0.125 | CC(C)N(Cc1cn(Cc2ccccc2[N+](=O)[O-])nn1)CC(O)(Cn1cncn1)c1ccc(F)cc1F (centres undefined)
16 | 0.0625 (≈ 0.122 µM) | 4 (≈ 7.84 µM) | 0.0625 (≈ 0.122 µM) | 64 (≈ 125 µM) | 4 (≈ 7.84 µM) | 4 (≈ 7.84 µM) | > 64 | 16 (≈ 31.3 µM) | O=[N+]([O-])c1ccccc1Cn1cc(CN(CC(O)(Cn2cncn2)c2ccc(F)cc2F)C2CC2)nn1 (centres undefined)
17 | 1 (≈ 1.83 µM) | 0.0625 (≈ 0.114 µM) | 0.0039 (≈ 0.00714 µM) | 1 (≈ 1.83 µM) | 0.25 (≈ 0.458 µM) | 0.0156 (≈ 0.0285 µM) | > 64 | 0.25 (≈ 0.458 µM) | CC(C)N(Cc1cn(Cc2cccc(Br)c2)nn1)CC(O)(Cn1cncn1)c1ccc(F)cc1F (centres undefined)
18 | 0.0156 (≈ 0.0317 µM) | 2 (≈ 4.06 µM) | 1 (≈ 2.03 µM) | 64 (≈ 130 µM) | 1 (≈ 2.03 µM) | 8 (≈ 16.2 µM) | > 64 | 0.25 (≈ 0.508 µM) | CC(C)N(Cc1cn(Cc2ccccc2C#N)nn1)CC(O)(Cn1cncn1)c1ccc(F)cc1F (centres undefined)
